Experiments:
[1] = target: Protein kinase C delta type (Homo sapiens, UniProt Q05655); assay: Binding affinity to PKCdelta C1B subdomain after 1 hr by fluorescence quenching analysis
Method in brief: (§1)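 Purified C1B subdomain of PKC delta, epsilon or theta was titrated with ligand in 50 mM Tris, 150 mM NaCl, 2 mM DTT, ZnSO4, pH 7.2, at 25 °C. Intrinsic fluorescence was excited at 280 nm and emission recorded from 300–550 nm. (F0−F)/F at 350 nm was plotted against ligand concentration, and the curve was fitted to a modified Hill equation to give EC50 and Hill coefficient.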

[2] = target: T1, Protein kinase C epsilon type (Homo sapiens, UniProt Q02156); assay: Binding affinity to PKCepsilon C1B subdomain after 1 hr by fluorescence quenching analysis; method in brief: as §1
T1 sequence (Q02156 whole entry): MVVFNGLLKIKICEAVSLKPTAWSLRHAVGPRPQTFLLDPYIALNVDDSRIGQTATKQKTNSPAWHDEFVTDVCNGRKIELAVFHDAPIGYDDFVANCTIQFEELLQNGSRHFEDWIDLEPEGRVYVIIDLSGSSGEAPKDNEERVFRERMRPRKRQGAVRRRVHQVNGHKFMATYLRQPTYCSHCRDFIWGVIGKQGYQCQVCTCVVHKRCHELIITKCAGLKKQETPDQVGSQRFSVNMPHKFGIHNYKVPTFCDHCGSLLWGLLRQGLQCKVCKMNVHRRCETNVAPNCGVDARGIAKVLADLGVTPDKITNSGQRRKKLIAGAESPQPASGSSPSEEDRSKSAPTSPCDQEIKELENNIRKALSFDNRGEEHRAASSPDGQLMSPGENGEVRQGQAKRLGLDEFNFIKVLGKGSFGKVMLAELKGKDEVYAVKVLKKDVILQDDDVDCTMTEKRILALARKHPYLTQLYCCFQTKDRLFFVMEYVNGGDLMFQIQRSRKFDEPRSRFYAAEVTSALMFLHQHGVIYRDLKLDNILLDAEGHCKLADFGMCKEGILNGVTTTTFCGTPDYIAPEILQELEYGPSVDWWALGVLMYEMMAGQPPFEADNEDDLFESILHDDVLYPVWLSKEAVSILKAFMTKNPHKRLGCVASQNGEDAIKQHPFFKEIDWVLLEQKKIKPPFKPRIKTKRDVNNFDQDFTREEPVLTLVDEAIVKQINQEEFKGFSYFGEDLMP

[3] = target: Protein kinase C theta type (Homo sapiens, UniProt Q04759); assay: Binding affinity to PKCtheta C1B subdomain after 1 hr by fluorescence quenching analysis; method in brief: as §1
Chain of Protein kinase C theta type (Q04759 whole entry): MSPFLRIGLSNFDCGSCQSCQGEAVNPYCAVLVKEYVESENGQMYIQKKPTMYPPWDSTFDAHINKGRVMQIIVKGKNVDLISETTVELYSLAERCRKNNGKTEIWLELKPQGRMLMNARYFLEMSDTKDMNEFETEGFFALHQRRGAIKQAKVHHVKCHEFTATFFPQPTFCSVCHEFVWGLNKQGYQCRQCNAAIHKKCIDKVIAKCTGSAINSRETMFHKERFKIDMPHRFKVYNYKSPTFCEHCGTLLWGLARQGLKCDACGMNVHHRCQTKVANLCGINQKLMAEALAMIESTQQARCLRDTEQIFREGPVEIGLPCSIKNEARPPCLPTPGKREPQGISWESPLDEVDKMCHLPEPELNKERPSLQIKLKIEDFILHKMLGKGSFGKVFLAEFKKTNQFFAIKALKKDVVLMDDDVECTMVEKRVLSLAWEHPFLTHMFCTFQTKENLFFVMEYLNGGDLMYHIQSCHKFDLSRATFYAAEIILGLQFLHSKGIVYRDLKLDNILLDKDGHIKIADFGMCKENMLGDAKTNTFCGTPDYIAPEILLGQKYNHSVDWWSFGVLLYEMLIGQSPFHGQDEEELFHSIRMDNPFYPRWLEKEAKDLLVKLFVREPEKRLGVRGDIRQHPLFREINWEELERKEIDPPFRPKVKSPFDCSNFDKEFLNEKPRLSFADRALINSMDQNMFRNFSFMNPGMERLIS

[4] = Selectivity ratio of EC50 for PKCdelta C1B subdomain to EC50 for PKCtheta C1B subdomain
Method in brief: (§2)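 Ratios of EC50 values, each taken from a modified-Hill fit of intrinsic tryptophan/tyrosine fluorescence quenching (excitation 280 nm, read at 350 nm) of the C1B subdomains in Tris/NaCl/DTT/ZnSO4 buffer, pH 7.2, at 25 °C.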

[5] = Selectivity ratio of EC50 for PKCepsilon C1B subdomain to EC50 for PKCtheta C1B subdomain; method in brief: as §2
[6] = Solubility of the compound; format: physicochemical

Chain of Protein kinase C delta type (Q05655 whole entry): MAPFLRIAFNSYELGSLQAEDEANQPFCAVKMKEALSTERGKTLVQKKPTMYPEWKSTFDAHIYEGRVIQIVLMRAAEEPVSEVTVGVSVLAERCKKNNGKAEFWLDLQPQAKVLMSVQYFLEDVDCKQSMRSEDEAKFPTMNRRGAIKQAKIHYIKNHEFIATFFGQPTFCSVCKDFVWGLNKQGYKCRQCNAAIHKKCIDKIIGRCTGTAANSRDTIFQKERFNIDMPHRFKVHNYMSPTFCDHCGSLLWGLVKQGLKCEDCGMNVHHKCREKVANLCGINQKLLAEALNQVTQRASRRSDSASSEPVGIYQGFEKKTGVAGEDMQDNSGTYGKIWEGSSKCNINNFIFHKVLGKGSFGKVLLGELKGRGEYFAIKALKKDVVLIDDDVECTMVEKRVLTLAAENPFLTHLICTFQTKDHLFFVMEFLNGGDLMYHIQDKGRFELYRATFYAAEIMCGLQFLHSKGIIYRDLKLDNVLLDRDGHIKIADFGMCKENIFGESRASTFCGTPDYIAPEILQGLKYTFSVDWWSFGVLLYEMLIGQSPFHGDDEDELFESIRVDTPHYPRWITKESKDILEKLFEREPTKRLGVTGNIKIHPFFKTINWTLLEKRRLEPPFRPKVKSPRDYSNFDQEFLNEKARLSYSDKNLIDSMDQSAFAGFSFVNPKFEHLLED

Structure (SMILES) | EC50 [1] [µM] | EC50 [2] [µM] | EC50 [3] [µM] | Ratio EC50 [4] | Ratio EC50 [5] | solubility [6]
CCCCCCCCOc1ccc(/C=C/c2cc(/C=C/c3ccc(OCCCCCCCC)c(OC)c3)on2)cc1OC | – | – | – | – | – | Insoluble
CCCCOc1ccc(/C=C/c2cc(/C=C/c3ccc(OCCCC)c(OC)c3)on2)cc1OC | 25.2 | 23.4 | 7.14 | – | – | –

Continued by falling EC50 [1], values first:

EC50 [1] [µM] | EC50 [2] [µM] | EC50 [3] [µM] | Ratio EC50 [4] | Ratio EC50 [5] | solubility [6] | Structure (SMILES)
21.6 | 16.1 | 15.8 | – | – | – | CCCCOc1ccc(/C=C/c2cc(/C=C/c3ccc(O)c(OC)c3)n[nH]2)cc1OC
15 | 18.8 | 7.25 | 2 | 2 | – | COc1cc(/C=C/c2cc(/C=C/c3ccc(O)c(OC)c3)[nH]n2)ccc1O [CURCUMIN PYRAZOLE]
11.5 | 11.8 | 3.16 | 3 | 3 | – | COc1cc(/C=C/c2cc(/C=C/c3ccc(O)c(OC)c3)on2)ccc1O

— ChEMBL document CHEMBL1914309, “Binding of isoxazole and pyrazole derivatives of curcumin with the activator binding domain of novel protein kinase C” (Bioorg Med Chem, 2011)
